One data set concerns the target T1, Cytochrome P450 26A1 (Homo sapiens, UniProt O43174).
T1 sequence (O43174 whole entry): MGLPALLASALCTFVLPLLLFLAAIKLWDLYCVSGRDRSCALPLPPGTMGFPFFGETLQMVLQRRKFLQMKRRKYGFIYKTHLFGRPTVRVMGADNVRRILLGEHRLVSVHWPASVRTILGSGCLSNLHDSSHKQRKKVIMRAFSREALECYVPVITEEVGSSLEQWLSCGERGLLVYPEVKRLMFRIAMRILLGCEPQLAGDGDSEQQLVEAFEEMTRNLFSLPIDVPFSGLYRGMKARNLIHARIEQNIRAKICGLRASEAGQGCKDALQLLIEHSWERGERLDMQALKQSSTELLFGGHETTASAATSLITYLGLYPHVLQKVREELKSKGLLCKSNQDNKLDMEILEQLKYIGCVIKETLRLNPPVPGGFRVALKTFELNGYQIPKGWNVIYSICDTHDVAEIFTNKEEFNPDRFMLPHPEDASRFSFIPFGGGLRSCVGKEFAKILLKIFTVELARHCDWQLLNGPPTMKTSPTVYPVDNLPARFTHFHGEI
Nature of the data set: Inhibition of CYP26A1 in human MCF7 cell microsomes using [3H]ATRA after 1 hr by scintillation counting. Also on record: species or system Microsome. The method, boiled down: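 Cell-free assay on MCF7 CYP26A1 microsomes with [11,12-3H]all-trans-retinoic acid as substrate. IC50 taken from the best fit of a four-point dose-response curve.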

In data set [1] the test system is SH-SY5Y. In words: Induction of CYP26A1 mRNA expression in human SH-SY5Y cells at 1 uM after 72 hrs by RT-PCR analysis in presence of 0.1 uM of all-trans retinoic acid. It is filed as functional. The method, boiled down: (§1)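 SH-SY5Y cells exposed 72 h to test agent at 1 μM alone or with 0.1 μM ATRA. Total RNA extracted, reverse transcribed, and quantified by real-time PCR with TaqMan probes for CYP26A1 and β-actin. CYP26A1 was normalized to β-actin and reported as fold increase over cells given ATRA alone.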

For another data set, the target named is T2, CYP1A2 (Homo sapiens, UniProt P05177).
T2 sequence (P05177 whole entry): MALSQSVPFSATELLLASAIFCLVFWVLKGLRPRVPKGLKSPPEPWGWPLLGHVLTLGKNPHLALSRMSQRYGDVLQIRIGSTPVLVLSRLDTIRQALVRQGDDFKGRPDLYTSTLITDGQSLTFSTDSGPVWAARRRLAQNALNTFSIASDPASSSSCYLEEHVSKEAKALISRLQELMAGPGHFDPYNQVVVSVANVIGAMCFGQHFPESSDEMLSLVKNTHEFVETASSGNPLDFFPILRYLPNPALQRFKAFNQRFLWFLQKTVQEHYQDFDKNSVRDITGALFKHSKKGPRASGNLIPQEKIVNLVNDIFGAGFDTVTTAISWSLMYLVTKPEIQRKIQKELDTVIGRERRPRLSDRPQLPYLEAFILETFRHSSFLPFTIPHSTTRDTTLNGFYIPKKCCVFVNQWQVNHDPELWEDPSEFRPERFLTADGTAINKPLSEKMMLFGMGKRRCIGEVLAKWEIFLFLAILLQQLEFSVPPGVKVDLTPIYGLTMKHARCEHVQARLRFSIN
Nature of the data set: Inhibition of CYP1A2 in human liver microsomes at 0.4 uM. The format is ADME, Microsome.

The target in another data set is CYP3A4 (Homo sapiens, UniProt P08684). In words: Inhibition of CYP3A4 in human liver microsomes at 0.4 uM. It is filed as ADME, Microsome.
Sequence of CYP3A4 (P08684 whole entry): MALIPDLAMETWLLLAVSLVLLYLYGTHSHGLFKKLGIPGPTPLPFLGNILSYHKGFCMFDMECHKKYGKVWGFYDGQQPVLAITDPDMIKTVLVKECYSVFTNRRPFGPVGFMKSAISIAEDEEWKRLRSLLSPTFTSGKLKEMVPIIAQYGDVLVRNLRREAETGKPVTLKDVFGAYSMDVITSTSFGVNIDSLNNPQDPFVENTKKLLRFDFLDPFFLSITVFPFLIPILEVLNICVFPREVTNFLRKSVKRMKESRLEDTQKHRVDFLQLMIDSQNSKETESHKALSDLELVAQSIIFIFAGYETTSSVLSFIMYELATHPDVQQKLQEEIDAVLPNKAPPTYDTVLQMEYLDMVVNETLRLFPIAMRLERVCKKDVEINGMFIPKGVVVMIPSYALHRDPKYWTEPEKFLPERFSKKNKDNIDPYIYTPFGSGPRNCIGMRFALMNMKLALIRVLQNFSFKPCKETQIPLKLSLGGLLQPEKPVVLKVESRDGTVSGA
In another data set the target is CYP2C9 (Homo sapiens, UniProt P11712). In words: Inhibition of CYP2C9 in human liver microsomes at 0.4 uM. The format is ADME, Microsome.
Sequence of CYP2C9 (P11712 whole entry): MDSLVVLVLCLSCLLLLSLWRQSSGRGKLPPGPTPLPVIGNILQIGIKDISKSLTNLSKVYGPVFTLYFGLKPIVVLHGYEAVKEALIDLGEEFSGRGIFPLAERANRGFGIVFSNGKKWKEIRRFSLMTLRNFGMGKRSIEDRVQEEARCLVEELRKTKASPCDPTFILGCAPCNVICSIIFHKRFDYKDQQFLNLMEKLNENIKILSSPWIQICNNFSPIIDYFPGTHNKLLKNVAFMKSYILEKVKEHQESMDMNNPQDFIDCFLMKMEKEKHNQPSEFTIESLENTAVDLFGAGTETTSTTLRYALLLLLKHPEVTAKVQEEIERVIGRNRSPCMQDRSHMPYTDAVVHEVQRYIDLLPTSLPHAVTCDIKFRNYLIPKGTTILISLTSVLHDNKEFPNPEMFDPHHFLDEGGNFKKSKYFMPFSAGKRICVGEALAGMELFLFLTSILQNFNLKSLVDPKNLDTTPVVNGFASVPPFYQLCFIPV
In the next data set the target is CYP2C19 (Homo sapiens, UniProt P33261). Nature of the data set: Inhibition of CYP2C19 in human liver microsomes at 0.4 uM. It is filed as ADME, Microsome. Background: Liver microsomes are vesicles of endoplasmic reticulum, rich in cytochrome P450 enzymes.
Sequence of CYP2C19 (P33261 whole entry): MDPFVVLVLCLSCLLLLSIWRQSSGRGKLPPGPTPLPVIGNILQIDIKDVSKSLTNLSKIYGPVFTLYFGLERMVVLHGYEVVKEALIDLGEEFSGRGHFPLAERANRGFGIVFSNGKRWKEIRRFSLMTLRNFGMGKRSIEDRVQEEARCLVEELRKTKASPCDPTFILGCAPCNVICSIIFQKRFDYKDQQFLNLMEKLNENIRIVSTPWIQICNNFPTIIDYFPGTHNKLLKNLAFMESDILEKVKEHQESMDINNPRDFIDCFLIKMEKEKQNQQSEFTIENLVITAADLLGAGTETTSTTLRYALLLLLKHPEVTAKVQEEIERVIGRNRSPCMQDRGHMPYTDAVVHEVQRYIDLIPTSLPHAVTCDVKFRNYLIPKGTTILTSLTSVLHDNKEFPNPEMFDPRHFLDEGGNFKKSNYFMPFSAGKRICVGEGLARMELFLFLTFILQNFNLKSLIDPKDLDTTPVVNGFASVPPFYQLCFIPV
In the next data set the target is CYP2D6 (Homo sapiens, UniProt P10635). Nature of the data set: Inhibition of CYP2D6 in human liver microsomes at 0.4 uM. The format is ADME, Microsome.
Sequence of CYP2D6 (P10635 whole entry): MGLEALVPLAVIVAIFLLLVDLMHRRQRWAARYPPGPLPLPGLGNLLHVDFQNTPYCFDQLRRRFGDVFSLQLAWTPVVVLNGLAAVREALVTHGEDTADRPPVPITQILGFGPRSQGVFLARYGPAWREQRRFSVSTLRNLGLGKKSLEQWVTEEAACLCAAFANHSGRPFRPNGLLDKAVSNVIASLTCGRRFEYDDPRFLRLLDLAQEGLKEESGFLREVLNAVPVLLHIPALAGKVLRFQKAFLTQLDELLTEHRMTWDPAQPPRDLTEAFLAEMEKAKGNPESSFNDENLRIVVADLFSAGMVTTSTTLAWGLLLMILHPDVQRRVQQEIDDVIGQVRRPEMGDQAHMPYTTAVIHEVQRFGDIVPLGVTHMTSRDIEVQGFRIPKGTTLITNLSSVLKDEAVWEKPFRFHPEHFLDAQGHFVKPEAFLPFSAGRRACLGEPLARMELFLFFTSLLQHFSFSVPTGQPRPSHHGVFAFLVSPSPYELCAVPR
The target of another data set is T3, Cytochrome P450 1A2 (Homo sapiens, UniProt P05177).
T3 sequence (P05177 whole entry): T2 sequence (P05177 whole entry)
In words: Inhibition of CYP1A2 in human liver microsomes. It is filed as ADME, Microsome.

The next data set has as its target Cytochrome P450 2C9 (Homo sapiens, UniProt P11712). Nature of the data set: Inhibition of CYP2C9 in human liver microsomes. It is filed as ADME, Microsome.
A further data set deals with Cytochrome P450 2D6 (Homo sapiens, UniProt P10635). In words: Inhibition of CYP2D6 in human liver microsomes. The format is ADME, Microsome.
Sequence of Cytochrome P450 2D6 (P10635 whole entry): as above
For data set [2], the system named is Salmonella typhimurium. Nature of the data set: Mutagenic activity in Salmonella Typhimurium TA98 by Ames test in presence of S9 mixture. The format is toxicity, organism-based. The conditions noted are these: salmonella enterica subsp. enterica serovar typhimurium. In outline: (§2)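 Ames screen with Salmonella typhimurium strains TA98 and TA100, run with and without S-9 mix.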
Background: The Ames test detects mutagens through reverse mutation in bacteria.

Data set [3] deals with Salmonella typhimurium. In words: Mutagenic activity in Salmonella Typhimurium TA100 by Ames test in presence of S9 mixture. It is filed as toxicity, organism-based. The conditions noted are these: salmonella enterica subsp. enterica serovar typhimurium. In outline:
as §2

A short description of data set [4]: Half life in human liver microsomes. The format is ADME, Microsome.
In data set [5] the test system is SH-SY5Y. In words: Induction of CYP26A1 mRNA expression in human SH-SY5Y cells at 1 uM after 72 hrs by RT-PCR analysis. The format is functional, cell-based. The method, boiled down:
as §1

Active and inactive are the calls of the source.

Sequence of Cytochrome P450 2C9 (P11712 whole entry): as the sequence (P11712 whole entry) above

In turn, `COC(=O)[C@H](C)[C@H](c1ccc(Nc2ccccc2)cc1)n1ccnc1` (relative stereo) registered an IC50 against Cytochrome P450 26A1 of 26 nM.
In turn, `COC(=O)C(C)(C)C(c1ccc(Oc2ccc3ccccc3c2)cc1)n1ccnc1` (stereo not drawn) came in with an IC50 on Cytochrome P450 26A1 of more than 1000 nM.
Regarding `COC(=O)[C@@H](C)[C@H](c1ccc(Nc2ccccc2)cc1)n1ccnc1` (relative stereo), half-maximal inhibition on Cytochrome P450 26A1 (IC50) was put at 40 nM. In addition, in the data set with SH-SY5Y [1], the result was Active.
Taken in the same sequence, the figures for `COC(=O)C(C)(C)C(c1ccc(Nc2ccc3cc(O)ccc3c2)cc1)n1ccnc1` (stereo not drawn) were 3 nM and “Active”.
On to `COC(=O)C(C)(C)C(c1ccc(Nc2ccc3ccccc3c2)cc1)n1ccnc1` (stereo not drawn), for which the IC50 against Cytochrome P450 26A1 is 3 nM; on Cytochrome P450 1A2 it was 1200 nM; on Cytochrome P450 2C9 it was 1500 nM; against Cytochrome P450 2D6, 600 nM. Further, the “fold change (FC)” value in the data set on SH-SY5Y [1] is on record as 5.8. Moreover, the inhibition at 0.4 µM against CYP1A2 was 21%; at CYP3A4, 60%; against CYP2C9, 41%; on CYP2C19 it was 11%; at CYP2D6 it was 25%. Also, the Activity result in the data set on Salmonella typhimurium [2] and in the data set with Salmonella typhimurium [3] was “Non-toxic” in each case. This compound had a half-life in data set [4] of 5 h.
The compound `COC(=O)C(C)(C)C(c1ccc(Nc2nc3ccccc3o2)cc1)n1ccnc1` (stereo not drawn) came in with an IC50 against Cytochrome P450 26A1 of 10 nM. The outcome with SH-SY5Y [1] was Active. Further, the inhibition at 0.4 µM against CYP1A2 was 31%; against CYP3A4, 84%; at CYP2C9, 45%; at CYP2C19, 13%; on CYP2D6 it was 55%.
For the compound `C[C@H]([C@@H](c1ccc(Nc2nc3ccccc3s2)cc1)n1ccnc1)N(C)C`, the half-inhibitory concentration (IC50) on Cytochrome P450 26A1 was 10 nM; against Cytochrome P450 1A2, 8300 nM; on Cytochrome P450 2C9, 5900 nM; against Cytochrome P450 2D6, 3900 nM. Further, the result with SH-SY5Y [5] was inactive. Moreover, in the data set with SH-SY5Y [1], the “fold change (FC)” value is reported as 4.7.
Take `COC(=O)C(C)(C)C(c1ccc(Nc2ccc(-c3ccccc3)cc2)cc1)n1ccnc1` (stereo not drawn): the IC50 against Cytochrome P450 26A1 came to 250 nM. That is a sub-micromolar value.
For `COC(=O)C(C)(C)C(c1ccc(Nc2cccc3ccccc23)cc1)n1ccnc1` (stereo not drawn), on Cytochrome P450 26A1, the IC50 was 6 nM. In the data set with SH-SY5Y [1], the outcome was Active. Also, the inhibition at 0.4 µM on CYP1A2 came to 15%; at CYP3A4, 75%; against CYP2C9, 48%; on CYP2C19 it was 49%; on CYP2D6 it was 53%.
In the case of `CCOc1ccc2ccccc2c1Nc1ccc(C(n2ccnc2)C(C)(C)C(=O)OC)cc1` (stereo not drawn), at Cytochrome P450 26A1, the IC50 is 125 nM.
`COC(=O)C(C)(C)C(c1ccc(Cc2ccc3ccccc3c2)cc1)n1ccnc1` (stereo not drawn) gave a half-inhibitory concentration (IC50) on Cytochrome P450 26A1 of more than 1000 nM.
Turning to `COC(=O)C(C)(C)C(c1ccc(Nc2nc3ccccc3s2)cc1)n1ccnc1` (stereo not drawn), half-maximal inhibition at Cytochrome P450 26A1 (IC50) required 100 nM. Besides, the inhibition at 0.4 µM on CYP1A2 was 38%; at CYP3A4 it was 46%; on CYP2C9 it was 87%; at CYP2C19, 91%; at CYP2D6, 11%.
In the case of `Clc1cccc(C(c2ccc3[nH]cnc3c2)n2ccnc2)c1` (stereo not drawn) [LIAROZOLE], the outcome in the data set on SH-SY5Y [5] was inactive. Besides, in the data set with SH-SY5Y [1], the “fold change (FC)” value came to 2.3.
As to `COC(=O)C(C)(C)C(c1ccc(Nc2ccc3c(c2)OCO3)cc1)n1ccnc1` (stereo not drawn), the IC50 on Cytochrome P450 26A1 came out at 8 nM. In the data set with SH-SY5Y [1], the result was Active.
Take `COC(=O)[C@H](C)[C@H](c1ccc(Nc2ccc3ccccc3c2)cc1)n1ccnc1` (relative stereo): the IC50 against Cytochrome P450 26A1 came out at 50 nM. Further, the result with SH-SY5Y [1] was Active.
For `COC(=O)[C@@H](C)[C@H](c1ccc(Nc2ccc3ccccc3c2)cc1)n1ccnc1` (relative stereo), the IC50 at Cytochrome P450 26A1 was 140 nM. This lies in the sub-micromolar range.
As for `COC(=O)C(C)(C)C(c1ccc(Nc2ccc3cc(OC)ccc3c2)cc1)n1ccnc1` (stereo not drawn), the half-inhibitory concentration (IC50) on Cytochrome P450 26A1 came out at 8 nM.
In turn, `COC(=O)C(C)(C)C(c1ccc(Nc2ccccc2)cc1)n1ccnc1` (stereo not drawn) came in with a concentration for half-maximal inhibition (IC50) on Cytochrome P450 26A1 of 10 nM. Besides, the result in the data set with SH-SY5Y [1] was Active.

A word on the IC50: it is the concentration at which inhibition is half-maximal. High values mean weaker potency in that assay, low ones greater potency in that assay. For orientation: inhibition means the drop in the measured response relative to a control, in per cent. Lower therefore signals little suppression. For orientation: half-life means the time needed for the level to fall by half in the phase considered. Higher therefore signals slow loss.

These data come from ChEMBL document CHEMBL1764976, “Small molecule inhibitors of retinoic acid 4-hydroxylase (CYP26): synthesis and biological evaluation of imidazole methyl 3-(4-(aryl-2-ylamino)phenyl)propanoates” (J Med Chem, 2011).
